Screening data as filed in PubChem.
Hits are enriched below; roughly 5.6% of the tested compounds scored in any of these assays.
CHOP inh: CHOP inhibition in unfolded protein response; AID 2732; inhibition, % at 10 µM; CHO-K1 CHOP-promoter luciferase, tunicamycin-induced, 15-18 h; 220,000 compounds, 3.8% hits;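 active = compounds that reduced the stress-induced luciferase reporter signal by more than about 70% of percent inhibition, limit read from the data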
aDG glyco up: increases alpha dystroglycan glycosylation; Pro5-aDG cells, alpha-DG glycosylation AlphaScreen (IIH6); 0% Pro5, 100% B10-LARGE cell signal; activation, % at 10 µM; 360,000 compounds, 0.22% hits; AID 624168;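 active = activation of at least 8% versus controls, or a plate z-score of at least 8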;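 also: Pro5 are CHO cells carrying HIG-tagged alpha-DG that lacks glycosylation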
UPR XBP1 act: adaptive UPR (XBP1) activation; CHO-XBP1 luciferase reporter, IRE1-XBP1 UPR activation, luminescence; percent of tunicamycin response, DMSO as zero; activation, % at 20 µM; 330,000 compounds, 0.33% hits; AID 463104;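 active = versus positive control, 20 µM dose yields 30% or more activation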
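assay system = CHO-XBP1 luciferase reporter cells | amount = 1000 cells/well | buffer or medium = F12 plus 10% FBS | compound dosing = single point, 20 µM final compound, 1% DMSO | incubation = 16-18 h cell attachment at 37 °C, then 6 h compound exposure | detection = Steady-Glo luminescence read | controls = tunicamycin 10 µg/mL and vehicle-only wells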
UPR CHOP act: activators of apoptotic arm of unfolded protein response (CHOP). activation, % at 10 µM. 330,000 compounds, 0.34% hits. CHO-CHOP luciferase reporter, UPR activation, luminescence; percent of tunicamycin response over DMSO baseline;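 active = at 10 µM dose, activation of 40% or more, normalized to positive control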
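Assay system: CHO-CHOP cells, stable luciferase reporter of PERK-eIF2a-CHOP signalling / Buffer or medium: F12 plus 10% serum / Compound dosing: one dose, 10 µM in 0.5% DMSO / Times: 6 h compound treatment, 37 °C / Technique: luciferase luminescence / Read-out: % reporter activation, DMSO baseline versus tunicamycin full activation / Benchmarks: tunicamycin and DMSO controls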
MPTP inh: permeability transition pore inhibition. isolated mouse mitochondria, Ca2+ swelling absorbance, 30 min. inhibition, % at 10 µM. 360,000 compounds, 1.4% hits. AID 602449;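 active = inhibition of 50% or more, scaled per plate between neutral and stimulator controls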
NR3A LBD binder: NR3A (human) ligand-binding domain modulation | NR3A LBD differential scanning fluorimetry, Tm shift; 0% = protein alone, 100% = glycine-bound protein | Tm shift relative to glycine control, % at 25 µM | 340,000 compounds, 2.5% hits | AID 1259313;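 active = melting temperature shift of at least 10% of the positive control shift, at one fixed dose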
CHOP confirm: confirmation of CHOP induction inhibitors; AID 504437; shares compounds with CHOP inh; inhibition, % at 10 µM; 2,100 compounds, 45% hits; CHO-CHOP promoter luciferase reporter, tunicamycin-induced, luminescence;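 active = mean of three repeat readings of reporter signal inhibition above a set limit, cut at about 70% in these data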
Hits are given with their value; i = inactive; nt = no result shown.

SMILES | CHOP inh | aDG glyco up | UPR XBP1 act | UPR CHOP act | MPTP inh | NR3A LBD binder | others
Cc1nc(SCC(=O)Nc2ccccc2)c2oc3ccccc3c2n1 | 96 | i | i | i | i | i | CHOP confirm=i
O=C(N=Nc1c(O)[nH]c2ccccc12)Nc1ccccc1 | nt | i | nt | nt | i | i
CCn1c(=O)c(C(=O)CN2CCCc3ccccc32)c(N)n(Cc2ccccc2)c1=O | 97 | i | i | i | i | i | CHOP confirm=i
CCCn1nc(C(=O)N(C)CC(=O)Nc2ccc(OCC)c(OCC)c2)c2ccccc2c1=O | nt | i | i | i | i | i
O=C(O)CC1NC(=S)N(c2ccccc2)C1=O (stereo not given) | i | i | i | i | i | i
O=C(Nc1ccc(Br)cc1)c1ccco1 | i | i | i | i | i | i
COc1ccc(OC)c(NC(=O)C(C)OC(=O)c2cc3ccccc3[nH]2)c1 (stereo not given) | nt | i | nt | nt | i | i
O=C(N/N=C/c1ccc(Cl)cc1Cl)Nc1ccccc1 | i | i | i | i | i | i
Cc1ccccc1OCCC(=O)NNC(=O)COc1cccc(F)c1 | nt | i | i | i | i | i
O=[N+]([O-])c1cc2oc3c(c2c(C=NCc2ccccc2)c1O)CCCC3 | 99.2 | i | i | i | i | i | CHOP confirm=i
O=C(CSc1nc(-c2ccco2)cc(C(F)(F)F)n1)Nc1ccccc1C(F)(F)F | 77 | i | i | i | i | i
O=C(NC(=S)Nc1ccc(N2CCOCC2)cc1)c1cccc(Cl)c1Cl | nt | i | i | i | i | i
CC[C@@H]1CC=C[C@H]2[C@H]1C(=O)N(Cc1ccccc1)[C@H]2c1ccoc1 | 101 | i | i | i | i | i | CHOP confirm=137
CCOC(=O)C1=CCN(S(=O)(=O)c2ccc(F)cc2)C1c1ccc(F)cc1 (stereo not given) | nt | i | nt | nt | i | nt
CN1CCN(c2ccc(-c3cccc(NC(=O)COc4ccc(Cl)cc4)c3)nn2)CC1 | nt | i | i | i | i | i
O=C(CNC(=O)N1CC(=O)Nc2ccccc21)NCc1cccc(Cl)c1 | nt | i | i | i | i | i
CCN(CC(O)Cn1c2ccccc2c2ccccc21)S(=O)(=O)c1ccc(C)cc1 (stereo not given) | 99 | i | i | i | i | i | CHOP confirm=i
O=c1c2cc(Cl)ccc2[nH]c(=S)n1Cc1ccco1 | i | i | i | i | i | i
CC(=NNC(=O)c1ccncc1)c1cccc(Br)c1 | nt | i | nt | nt | i | i
COc1cc(NC(=O)COc2ccccc2[N+](=O)[O-])ccc1NC(=O)c1cccs1 | 103.6 | i | nt | nt | i | i | CHOP confirm=104.8
CC(C)C[C@H]1CN(CCCC[C@H]2CNC(=O)C(=O)N2CCc2ccccc2)C(=O)C(=O)N1CC1CCCCC1 | nt | i | nt | nt | i | nt
Cc1ccc(C2=CC(c3ccc(N(C)C)cc3)n3nnnc3N2)cc1 (stereo not given) | 100 | i | i | i | i | i | CHOP confirm=i
CC(C)c1nnc(NC(=O)c2c(O)c3cccc4c3n(c2=O)CCC4)s1 | 104 | i | i | i | i | i | CHOP confirm=109
O=C(CNc1cccc(C(F)(F)F)c1)N/N=C/c1cccc(Br)c1 | 99 | i | i | i | i | 29 | CHOP confirm=108
Clc1ccc2ncc(-c3nnnn3-c3ccccc3)c(-c3ccccc3)c2c1 | 107 | i | i | i | i | i | CHOP confirm=i
SMILES | CHOP inh | aDG glyco up | UPR XBP1 act | UPR CHOP act | MPTP inh | NR3A LBD binder | others
O=C(COC(=O)c1cccc(NC(=O)c2ccco2)c1)c1ccc(Br)cc1 | 105 | i | i | i | i | i | CHOP confirm=i
O=C(Nc1cccc(F)c1)N(Cc1ccc(Cl)cc1)CC(O)C(F)(F)F (stereo not given) | 109 | i | i | i | i | i | CHOP confirm=104
O=C(CSc1nc2nn(-c3ccccc3)c(=O)c-2c2n1CCCCC2)Nc1ccc(OC(F)F)cc1 | nt | i | i | i | i | i
Cc1ccc(NC(=O)C2=C(c3ccccc3)S(=O)(=O)CCS2(=O)=O)cc1 | 109 | i | i | i | i | 14 | CHOP confirm=i
COc1ccc(NC(=O)Nn2cnnc2)cc1OC | nt | i | i | i | i | i
Cc1ccnc(NC(=O)c2sc3ccccc3c2Cl)c1 | 99 | i | i | i | i | i | CHOP confirm=i
COc1ccc(CNC(=O)O[C@H]2C[C@@H]3C(=O)N(c4ccccc4)C(=O)[C@@H]3[C@@H]3CN(S(=O)(=O)c4ccc(C)cc4)C[C@]23O)cc1OC | nt | i | nt | nt | i | nt
CC(C)C[C@H](N)c1nnc(S(=O)(=O)Cc2ccc(F)cc2)o1 | 103 | i | i | i | i | i | CHOP confirm=i
COc1cc2c(cc1OC)[C@@H](NC(=O)COc1ccccc1)[C@H](OCc1ccccc1)C2 | nt | i | i | i | i | i
Cc1oc2c(C)c(O)ccc2c(=O)c1-c1cnn(-c2ccccc2)c1 | 104 | i | i | i | i | i | CHOP confirm=i
O=C1C(Cl)=C(Nc2ccccc2)C(=O)c2ccccc21 | 112 | i | nt | nt | i | i | CHOP confirm=127
Cc1cc(/C=C2/NC(=O)N(c3ccccc3)C2=O)c(C)n1-c1cccnc1 | i | i | i | i | i | i
CC(=O)NCCC(=O)N1CCCC(N2CCN(c3cccc(Cl)c3)CC2)C1 (stereo not given) | nt | i | i | i | i | i
CCN=C1NN=C(c2cc(C)n(Cc3ccco3)c2C)CS1 | 97 | i | i | i | i | i | CHOP confirm=98
COc1ccc(N2CCN(C(=O)c3cccc(NC(=O)c4ccco4)c3)CC2)cc1 | nt | i | i | i | i | i
CC1(C)C(C=C(Cl)Cl)C1C(=O)Nc1ccc([N+](=O)[O-])cc1 (stereo not given) | 104 | nt | nt | nt | nt | i | CHOP confirm=i
CCSc1nc2ccccc2n1C(=O)/C=C\c1ccc(OC)c(OC)c1 | 110 | i | i | i | i | i | CHOP confirm=111
CCOC(=O)N1CCN(Cc2nc3cc(NC(=O)c4ccco4)ccc3n2CC)CC1 | nt | i | i | i | i | i
O=C(NCC(F)(F)F)[C@H]1O[C@@H](n2ccc(=O)[nH]c2=O)[C@H](O)[C@@H]1O | nt | i | nt | nt | i | nt
NS(=O)(=O)c1ccc(NC(=O)CN2C(=O)c3ccccc3C2=O)cc1 | i | i | i | i | i | i
O=C(N/N=C/c1ccc(F)cc1)c1c(O)c2ccccc2[nH]c1=O | 101 | i | i | i | i | i | CHOP confirm=72
CCCCCCn1c(=O)c(C(=O)N/N=C/c2cccc(F)c2)c(O)c2ccccc21 | 105 | i | i | i | i | i | CHOP confirm=100
C=C1C(O)[C@@H]2O[C@]3(CC[C@H](/C=C/C(C)[C@@H]4CC(C)=CC5(O[C@H](C[C@@](C)(O)CO)CCC5O)O4)O3)CC[C@H]2O[C@@H]1C(O)CC(C)[C@H]1OC2(CCCCO2)CCC1C (stereo not given in full) | nt | nt | i | i | nt | i
